SMILES strings stand for the structures. Active and inactive are the calls of the source. No cut-off for these calls is given here.

Holding throughout (type): cell-based
Experiment [1] addresses T1, von Hippel-Lindau disease tumor suppressor/Baculoviral IAP repeat-containing protein 3 (Homo sapiens) (UniProt Q13489+P40337). The experiment in a line: PROTAC activity at VHL/IAP in human MM1.S cells assessed as induction of cIAP2 degradation at 10 nM incubated for 16 hrs by western blot analysis. The gist of the method: (§1)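 MM.1S cells (RPMI-1640, 10% FBS, 1% pen/strep, 1% L-glutamine, 37 °C, 5% CO2) exposed to compound or DMSO for 16 h. Lysed in IP lysis buffer, SDS-PAGE, PVDF transfer, primary antibody overnight at 4 °C, HRP secondary, ECL detection. Bands quantified densitometrically, normalized to loading control and DMSO, reported as remaining protein; at least three independent experiments.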
On the technique in general: A western blot detects proteins with antibodies after separation by electrophoresis.

For experiment [2], the target named is T1, von Hippel-Lindau disease tumor suppressor/Baculoviral IAP repeat-containing protein 3 (Homo sapiens). In words: PROTAC activity at VHL/IAP in human MM1.S cells assessed as induction of cIAP2 degradation at 1 uM incubated for 16 hrs by western blot analysis. In short, it runs like this:
as §1

Experiment [3] has as its target T2, von Hippel-Lindau disease tumor suppressor/Baculoviral IAP repeat-containing protein 2 (Homo sapiens) (UniProt Q13490+P40337). The experiment in a line: PROTAC activity at VHL/IAP in human MM1.S cells assessed as induction of cIAP1 degradation at 1 uM incubated for 16 hrs by western blot analysis. The gist of the method: as §1
Experiment [4] has as its target T2, von Hippel-Lindau disease tumor suppressor/Baculoviral IAP repeat-containing protein 2 (Homo sapiens). The experiment in a line: PROTAC activity at VHL/IAP in human MM1.S cells assessed as induction of cIAP1 degradation at 10 nM incubated for 16 hrs by western blot analysis. The gist of the method: as §1
Experiment [5] concerns the target T3, von Hippel-Lindau disease tumor suppressor/E3 ubiquitin-protein ligase XIAP (Homo sapiens) (UniProt P98170+P40337). The experiment in a line: PROTAC activity at VHL/IAP in human MM1.S cells assessed as induction of XIAP degradation at 1 uM incubated for 16 hrs by western blot analysis. In short, it runs like this: as §1
Experiment [6] deals with T3, von Hippel-Lindau disease tumor suppressor/E3 ubiquitin-protein ligase XIAP (Homo sapiens). The experiment in a line: PROTAC activity at VHL/IAP in human MM1.S cells assessed as induction of XIAP degradation at 10 nM incubated for 16 hrs by western blot analysis. The gist of the method:
as §1

Experiment [7] addresses T4, Protein cereblon/E3 ubiquitin-protein ligase XIAP (Homo sapiens) (UniProt P98170+Q96SW2). In words: PROTAC activity at CRBN/IAP in human MM1.S cells assessed as induction of XIAP degradation at 0.1 uM incubated for 3 hrs by diaPASEF-based proteomics analysis. The gist of the method:
(§2)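 MM.1S cells exposed to DMSO or 0.1 μM compound for 3 h, then washed with PBS and snap-frozen. Lysed in 8 M urea/EPPS pH 8.5 buffer. 50 μg protein reduced, alkylated, precipitated, then digested with LysC and trypsin. Analysed by diaPASEF on timsTOF Pro2. Missing values imputed from a Gaussian distribution; log2 fold change versus DMSO with limma statistics.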

For experiment [8], the target named is T4, Protein cereblon/E3 ubiquitin-protein ligase XIAP (Homo sapiens). In words: PROTAC activity at CRBN/IAP in human MM1.S cells assessed as induction of XIAP degradation incubated for 16 hrs by western blot analysis. The note with it: dose 0.0001-1 µM. In short, it runs like this: (§3)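 MM.1S cells treated 16 h at the stated concentration. Lysed, run on SDS-PAGE and transferred to PVDF. Probed with primary antibodies overnight at 4 °C, then HRP secondaries, with ECL detection. Band densitometry normalized to loading control and to DMSO-treated cells. Averages of at least three independent experiments.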

The target in experiment [9] is Protein cereblon/Zinc finger protein Aiolos (Homo sapiens) (UniProt Q96SW2+Q9UKT9). In words: PROTAC activity at CRBN/IKZF3 in human MM1.S cells assessed as induction of IKZF3 degradation at 1 uM incubated for 16 hrs by western blot analysis. In short, it runs like this: as §3
Experiment [10] deals with T5, Protein cereblon/Baculoviral IAP repeat-containing protein 3 (Homo sapiens) (UniProt Q13489+Q96SW2). The experiment in a line: PROTAC activity at CRBN/IAP in human MM1.S cells assessed as induction of cIAP2 degradation pretreated for 1 hr with ubiquitin-activating inhibitor, MLN7243 followed by incubation with drug for 3 hrs by western blot analysis.
Experiment [11] addresses T6, Protein cereblon/Baculoviral IAP repeat-containing protein 2 (Homo sapiens) (UniProt Q13490+Q96SW2). The experiment in a line: PROTAC activity at CRBN/IAP in human MM1.S cells assessed as induction of cIAP1 degradation at 10 nM incubated for 16 hrs by western blot analysis. The gist of the method:
as §3

Experiment [12] deals with T6, Protein cereblon/Baculoviral IAP repeat-containing protein 2 (Homo sapiens). In words: PROTAC activity at CRBN/IAP in human MM1.S cells assessed as induction of cIAP1 degradation pretreated for 1 hr with proteasome inhibitor, MG132 followed by incubation with drug for 3 hrs by western blot analysis.
Experiment [13] has the same target. The experiment in a line: PROTAC activity at CRBN/IAP in human MM1.S cells assessed as induction of cIAP1 degradation at 100 nM incubated for 3 hrs by diaPASEF-based analysis. In short, it runs like this: as §2
Experiment [14] has as its target T5, Protein cereblon/Baculoviral IAP repeat-containing protein 3 (Homo sapiens). In words: PROTAC activity at CRBN/IAP in human MM1.S cells assessed as induction of cIAP2 degradation at 0.1 uM incubated for 3 hrs by western blot analysis. In short, it runs like this: (§4)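 MM.1S cells treated with 0.1 μM compound for 3 h. Western blotting of lysates on PVDF with HRP/ECL detection.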

For experiment [15], the target named is T6, Protein cereblon/Baculoviral IAP repeat-containing protein 2 (Homo sapiens). In words: PROTAC activity at CRBN/IAP in human MM1.S cells assessed as induction of cIAP1 degradation at 0.1 uM incubated for 3 hrs by western blot analysis. The gist of the method: as §4
Experiment [16] deals with T5, Protein cereblon/Baculoviral IAP repeat-containing protein 3 (Homo sapiens). The experiment in a line: PROTAC activity at CRBN/IAP in human MM1.S cells assessed as induction of cIAP2 degradation incubated for 16 hrs by western blot analysis. The note with it: dose 0.0001-1 µM. The gist of the method:
as §3

In experiment [17] the target is T4, Protein cereblon/E3 ubiquitin-protein ligase XIAP (Homo sapiens). The experiment in a line: PROTAC activity at CRBN/IAP in human MM1.S cells assessed as induction of XIAP degradation at 10 nM incubated for 16 hrs by western blot analysis.
Experiment [18] addresses T6, Protein cereblon/Baculoviral IAP repeat-containing protein 2 (Homo sapiens). In words: PROTAC activity at CRBN/IAP in human MM1.S cells assessed as induction of cIAP1 degradation incubated for 16 hrs by western blot analysis. The note with it: dose 0.0001-1 µM. In short, it runs like this:
as §3

For experiment [19] the target is unchanged. The experiment in a line: PROTAC activity at CRBN/IAP in human MM1.S cells assessed as induction of cIAP1 degradation at 0.1 uM by western blot analysis. The note with it: time 3-96 hrs, TDE = time-dependent effect. In short, it runs like this:
as §3

Experiment [20] has as its target T4, Protein cereblon/E3 ubiquitin-protein ligase XIAP (Homo sapiens). In words: PROTAC activity at CRBN/IAP in human MM1.S cells assessed as induction of XIAP degradation pretreated for 1 hr with ubiquitin-activating inhibitor, MLN7243 followed by incubation with drug for 3 hrs by western blot analysis.
Experiment [21] concerns the target T5, Protein cereblon/Baculoviral IAP repeat-containing protein 3 (Homo sapiens). In words: PROTAC activity at CRBN/IAP in human MM1.S cells assessed as induction of cIAP2 degradation pretreated for 1 hr with proteasome inhibitor, MG132 followed by incubation with drug for 3 hrs by western blot analysis.
The target is the same in experiment [22]. The experiment in a line: PROTAC activity at CRBN/IAP in human MM1.S cells assessed as induction of cIAP2 degradation at 0.1 uM by western blot analysis. The note with it: time 3-96 hrs, TDE = time-dependent effect. The gist of the method: as §3
Experiment [23] concerns the target T4, Protein cereblon/E3 ubiquitin-protein ligase XIAP (Homo sapiens). The experiment in a line: PROTAC activity at CRBN/IAP in human MM1.S cells assessed as induction of XIAP degradation at 0.1 uM incubated for 3 hrs by western blot analysis. In short, it runs like this:
as §4

Experiment [24] deals with T6, Protein cereblon/Baculoviral IAP repeat-containing protein 2 (Homo sapiens). The experiment in a line: PROTAC activity at CRBN/IAP in human MM1.S cells assessed as induction of cIAP1 degradation pretreated for 1 hr with ubiquitin-activating inhibitor, MLN7243 followed by incubation with drug for 3 hrs by western blot analysis.
In experiment [25] the target is T4, Protein cereblon/E3 ubiquitin-protein ligase XIAP (Homo sapiens). The experiment in a line: PROTAC activity at CRBN/IAP in human MM1.S cells assessed as induction of XIAP degradation pretreated for 1 hr with proteasome inhibitor, MG132 followed by incubation with drug for 3 hrs by western blot analysis.
Experiment [26] shares this target. The experiment in a line: PROTAC activity at CRBN/IAP in human MM1.S cells assessed as induction of XIAP degradation at 0.1 uM by western blot analysis. The note with it: time 3-96 hrs, TDE = time-dependent effect.
For experiment [27] the target is unchanged. The experiment in a line: PROTAC activity at CRBN/IAP in human MM1.S cells assessed as induction of XIAP degradation at 1 uM incubated for 16 hrs by western blot analysis. The gist of the method:
as §3

T6 sequence (Q13490 whole entry, looked up): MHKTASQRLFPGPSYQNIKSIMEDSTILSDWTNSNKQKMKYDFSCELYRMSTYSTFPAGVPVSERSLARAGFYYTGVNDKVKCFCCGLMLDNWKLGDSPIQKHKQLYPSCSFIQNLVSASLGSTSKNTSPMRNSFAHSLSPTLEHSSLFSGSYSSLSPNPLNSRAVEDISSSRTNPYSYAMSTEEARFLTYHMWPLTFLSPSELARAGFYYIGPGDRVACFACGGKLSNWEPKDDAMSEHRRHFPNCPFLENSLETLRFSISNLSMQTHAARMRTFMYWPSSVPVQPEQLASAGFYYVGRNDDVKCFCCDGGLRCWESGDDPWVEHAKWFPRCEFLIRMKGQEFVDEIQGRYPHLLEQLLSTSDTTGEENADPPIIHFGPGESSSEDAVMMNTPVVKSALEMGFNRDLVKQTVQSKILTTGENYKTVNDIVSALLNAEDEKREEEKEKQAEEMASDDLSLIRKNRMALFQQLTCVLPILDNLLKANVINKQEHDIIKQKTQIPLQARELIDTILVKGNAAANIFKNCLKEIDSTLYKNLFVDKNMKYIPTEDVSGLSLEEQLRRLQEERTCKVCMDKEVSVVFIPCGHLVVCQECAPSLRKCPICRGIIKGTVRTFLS
T6 sequence (Q96SW2 whole entry, looked up): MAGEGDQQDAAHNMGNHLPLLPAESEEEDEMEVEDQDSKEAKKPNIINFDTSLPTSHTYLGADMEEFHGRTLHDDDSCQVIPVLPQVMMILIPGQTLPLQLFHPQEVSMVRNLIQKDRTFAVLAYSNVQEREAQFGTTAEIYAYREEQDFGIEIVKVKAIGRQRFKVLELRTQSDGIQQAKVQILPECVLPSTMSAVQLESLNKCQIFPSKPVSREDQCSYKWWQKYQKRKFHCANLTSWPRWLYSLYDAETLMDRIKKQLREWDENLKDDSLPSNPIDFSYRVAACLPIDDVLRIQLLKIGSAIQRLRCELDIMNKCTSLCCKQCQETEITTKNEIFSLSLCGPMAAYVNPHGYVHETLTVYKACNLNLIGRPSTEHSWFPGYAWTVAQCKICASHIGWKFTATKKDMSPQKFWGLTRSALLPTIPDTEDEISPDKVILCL
T5 sequence (Q13489 whole entry, looked up): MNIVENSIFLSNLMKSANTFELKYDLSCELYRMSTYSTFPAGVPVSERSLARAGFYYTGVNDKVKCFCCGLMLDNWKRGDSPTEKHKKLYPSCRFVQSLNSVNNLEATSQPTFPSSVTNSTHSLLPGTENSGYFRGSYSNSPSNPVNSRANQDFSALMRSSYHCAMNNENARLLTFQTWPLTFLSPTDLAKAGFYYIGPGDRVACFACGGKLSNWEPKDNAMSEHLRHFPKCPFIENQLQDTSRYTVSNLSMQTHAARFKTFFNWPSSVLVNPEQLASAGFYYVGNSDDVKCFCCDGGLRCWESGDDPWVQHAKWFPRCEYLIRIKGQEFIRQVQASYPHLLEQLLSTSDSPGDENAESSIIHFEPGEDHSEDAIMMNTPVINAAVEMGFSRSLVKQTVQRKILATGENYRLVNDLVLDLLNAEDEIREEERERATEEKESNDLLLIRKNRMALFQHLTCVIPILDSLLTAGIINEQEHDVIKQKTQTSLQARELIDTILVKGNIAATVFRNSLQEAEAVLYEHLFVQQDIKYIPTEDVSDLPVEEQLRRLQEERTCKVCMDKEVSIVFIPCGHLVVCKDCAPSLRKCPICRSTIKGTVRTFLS
T5 sequence (Q96SW2 whole entry, looked up): as the sequence (Q96SW2 whole entry, looked up) above
T4 sequence (P98170 whole entry, looked up): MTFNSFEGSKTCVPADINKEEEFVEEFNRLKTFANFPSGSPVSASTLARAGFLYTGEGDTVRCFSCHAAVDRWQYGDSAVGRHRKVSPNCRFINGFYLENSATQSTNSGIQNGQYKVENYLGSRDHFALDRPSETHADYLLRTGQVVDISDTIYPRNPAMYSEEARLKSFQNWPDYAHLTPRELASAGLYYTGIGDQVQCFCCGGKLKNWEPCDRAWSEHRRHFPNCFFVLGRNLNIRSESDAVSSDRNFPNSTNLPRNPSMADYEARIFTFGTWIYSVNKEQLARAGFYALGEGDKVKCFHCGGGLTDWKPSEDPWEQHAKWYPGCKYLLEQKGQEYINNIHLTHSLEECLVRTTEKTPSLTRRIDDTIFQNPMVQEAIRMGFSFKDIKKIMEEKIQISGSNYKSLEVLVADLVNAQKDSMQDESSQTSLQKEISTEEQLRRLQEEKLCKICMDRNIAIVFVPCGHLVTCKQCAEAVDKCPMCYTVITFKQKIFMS
T4 sequence (Q96SW2 whole entry, looked up): as the sequence (Q96SW2 whole entry, looked up) above
T2 sequence (P40337 whole entry, looked up): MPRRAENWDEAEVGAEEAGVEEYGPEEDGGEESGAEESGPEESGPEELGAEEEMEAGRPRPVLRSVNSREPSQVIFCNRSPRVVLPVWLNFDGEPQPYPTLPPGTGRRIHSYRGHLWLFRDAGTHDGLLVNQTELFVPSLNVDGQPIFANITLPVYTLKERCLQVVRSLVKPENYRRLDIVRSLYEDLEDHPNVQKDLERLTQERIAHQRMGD
T2 sequence (Q13490 whole entry, looked up): as the sequence (Q13490 whole entry, looked up) above
T1 sequence (P40337 whole entry, looked up): as the sequence (P40337 whole entry, looked up) above
T1 sequence (Q13489 whole entry, looked up): as the sequence (Q13489 whole entry, looked up) above
T3 sequence (P40337 whole entry, looked up): as the sequence (P40337 whole entry, looked up) above
T3 sequence (P98170 whole entry, looked up): as the sequence (P98170 whole entry, looked up) above
Chain of Protein cereblon/Zinc finger protein Aiolos (Homo sapiens) (Q96SW2 whole entry, looked up): as the sequence (Q96SW2 whole entry, looked up) above
Chain of Protein cereblon/Zinc finger protein Aiolos (Homo sapiens) (Q9UKT9 whole entry, looked up): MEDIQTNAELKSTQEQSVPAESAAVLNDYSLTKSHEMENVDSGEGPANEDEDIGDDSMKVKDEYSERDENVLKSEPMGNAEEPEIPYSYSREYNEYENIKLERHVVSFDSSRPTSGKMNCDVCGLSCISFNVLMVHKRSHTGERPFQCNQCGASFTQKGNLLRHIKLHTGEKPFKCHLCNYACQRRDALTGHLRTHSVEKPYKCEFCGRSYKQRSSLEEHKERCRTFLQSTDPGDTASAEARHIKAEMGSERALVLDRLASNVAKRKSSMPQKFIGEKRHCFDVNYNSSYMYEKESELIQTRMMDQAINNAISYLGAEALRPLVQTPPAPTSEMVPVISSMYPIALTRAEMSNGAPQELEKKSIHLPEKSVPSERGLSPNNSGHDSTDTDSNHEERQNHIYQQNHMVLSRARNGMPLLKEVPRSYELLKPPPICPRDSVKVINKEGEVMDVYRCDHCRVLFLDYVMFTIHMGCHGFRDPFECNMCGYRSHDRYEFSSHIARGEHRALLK

For the molecule `CN[C@@H](C)C(=O)N[C@H](C(=O)N1C[C@@H](Oc2cccc(OCCCCCCOCCCCCCOCCCCCCOc3cc(-c4scnc4C)ccc3CNC(=O)[C@@H]3C[C@@H](O)CN3C(=O)[C@H](C(C)C)N3Cc4ccccc4C3=O)c2)C[C@H]1C(=O)N[C@@H]1CCCc2ccccc21)C1CCCCC1`, the result in experiment [1], in [4] and in experiment [6] was inactive. In addition, the result in experiment [2], in experiment [3] and in experiment [5] was Active.

As to `CN[C@@H](C)C(=O)N[C@H](C(=O)N1C[C@@H](Oc2cccc(OCCOCCCCCCOCCCCCCNc3cccc4c3C(=O)N(C3CCC(=O)NC3=O)C4=O)c2)C[C@H]1C(=O)N[C@@H]1CCCc2ccccc21)C1CCCCC1` (some centres not stated), the result in experiment [7], in experiment [9] and in experiment [13] was Active. Moreover, the Activity entry in experiment [8] was “Dose-Dependent Effect”; in experiment [11], 100%; in experiment [14], 100%; in [15] it was 100%; in experiment [16], “Dose-Dependent Effect”; in [17] it was 100%. For the same molecule, the Activity entry in experiment [18] is “Dose-Dependent Effect”; in experiment [19] it was “Tde”; in [22] it was “Tde”; in experiment [23], 100%; in [26], “Tde”. Also, the result in experiment [10], in [12], in experiment [20], in experiment [21], in experiment [24] and in experiment [25] was inactive.

With `CN[C@@H](C)C(=O)N[C@H](C(=O)N1C[C@@H](Oc2cccc(OCCOCCCCCCOCCCCCCNc3cccc4c3C(=O)N(C3CCC(=O)N(C)C3=O)C4=O)c2)C[C@H]1C(=O)N[C@@H]1CCCc2ccccc21)C1CCCCC1` (some centres not stated), the outcome in [27] was inactive.

The values above are taken from ChEMBL document CHEMBL5338733, “Heterobifunctional Ligase Recruiters Enable pan-Degradation of Inhibitor of Apoptosis Proteins” (J Med Chem, 2023).
